T cruzi growth-1: T. cruzi intracellular proliferation inhibitors, primary screen, cell-based, beta-gal Tulahuen parasites, NIH3T3 host, luminescence | T. cruzi beta-gal in NIH3T3, GalScreen luminescence, 90 h | inhibition, % at 8.34 µM | actives 5.9% (n = 77,000) | AID 624255, 2012;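 active = mean inhibition above about 93%, with at least 55% of replicates each passing it, limit read from the data, passing the limit was not always enough; inconclusive = only one of those two conditions holds; inactive = neither condition holds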
IDH1 R132H inh: inhibitors of IDH1 R132H reductase, primary screen, biochemical, plate reader, single point. AID 624101, 2012. actives 0.18% (n = 70,000). Isocitrate dehydrogenase [NADP] cytoplasmic (Homo sapiens), O75874. diaphorase/resazurin fluorescence, 60 min. inhibition, % at 10 µM; in the data active = inhibition above about 34%; inconclusive = no clear call, values can overlap the other calls; inactive = below about 11%
Target sequence (O75874 whole entry R132H): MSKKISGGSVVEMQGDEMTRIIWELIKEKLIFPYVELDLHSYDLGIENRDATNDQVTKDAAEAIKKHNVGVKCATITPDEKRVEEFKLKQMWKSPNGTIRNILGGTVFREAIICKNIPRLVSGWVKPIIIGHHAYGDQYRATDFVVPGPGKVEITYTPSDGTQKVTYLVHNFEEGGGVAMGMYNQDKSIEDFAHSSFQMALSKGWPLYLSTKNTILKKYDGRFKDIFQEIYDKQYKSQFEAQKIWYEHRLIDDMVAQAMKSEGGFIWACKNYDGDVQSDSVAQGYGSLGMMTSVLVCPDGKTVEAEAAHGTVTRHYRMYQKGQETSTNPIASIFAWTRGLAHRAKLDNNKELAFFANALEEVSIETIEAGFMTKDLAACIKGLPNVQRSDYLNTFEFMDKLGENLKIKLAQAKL
GASC1 inh: inhibitors of GASC-1 (KDM4C) histone demethylase, primary screen, biochemical, single concentration HTS | inhibition, % at 12.5 µM | Lysine-specific demethylase 4C (Homo sapiens), Q9H3R0 | GST-KDM4C 2-372, H3K9me3 peptide, LANCE TR-FRET | AID 720574, 2013 | actives 0.15% (n = 96,000);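 active = mean replicate inhibition above about 25%, with at least 55% of replicates also reaching it, limit read from the data, passing the limit was not always enough; inconclusive = only one of those two conditions met; inactive = neither condition met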
Target sequence (Q9H3R0 2-372 limits assumed): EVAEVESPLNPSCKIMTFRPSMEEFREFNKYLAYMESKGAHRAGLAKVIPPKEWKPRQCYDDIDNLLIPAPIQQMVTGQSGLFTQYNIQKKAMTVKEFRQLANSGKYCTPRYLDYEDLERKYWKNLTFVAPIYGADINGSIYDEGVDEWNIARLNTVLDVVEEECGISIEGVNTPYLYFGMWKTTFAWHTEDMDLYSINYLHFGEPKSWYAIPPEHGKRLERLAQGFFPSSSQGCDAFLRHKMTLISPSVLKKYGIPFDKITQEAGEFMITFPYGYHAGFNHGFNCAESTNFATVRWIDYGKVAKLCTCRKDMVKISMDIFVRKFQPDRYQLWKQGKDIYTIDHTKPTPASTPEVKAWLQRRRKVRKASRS
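Assay system: GST-GASC-1 enzyme fragment 2-372 | Amount: 10 nM enzyme | Medium: HEPES buffer, pH 7.5, plus ascorbate | Reagent: H3K9me3 peptide substrate, Fe(II), 2-oxoglutarate | Doses: Single-point compound screen | Incubation: 30 min demethylation and 1 h detection at room temperature | Measured by: LANCE TR-FRET, excitation 340 nm, emissions 618 and 671 nm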
Pf Dd2 inh: P. falciparum Dd2 growth inhibitors, primary screen, SYBR Green fluorescence, single dose replicates; 72 h; active compounds read low; actives 2.3% (n = 94,000); activity change, % at 10 µM; in the data active = activity change below about -80%; inconclusive = no clear call, values can overlap the other calls
T cruzi growth-2: T. cruzi intracellular proliferation inhibitors, confirmation, cell-based, NIH3T3 host, beta-gal parasite, luminescence, cherry-pick. shares compounds with T cruzi growth-1. T. cruzi beta-gal in NIH3T3, GalScreen luminescence, 90 h. inhibition, % at 8.35 µM. actives 72% (n = 5,600). AID 651739, 2012;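 active = mean replicate inhibition above about 95% and at least 55% of replicates individually reaching it, limit read from the data; inconclusive = only one of the two criteria is met; inactive = neither criterion is met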
T cruzi growth-3: inhibitors of intracellular T. cruzi replication, confirmation, NIH3T3 host cells, beta-gal parasites, cherry-pick, set 2 | shares compounds with T cruzi growth-1 | T. cruzi beta-gal in NIH3T3, GalScreen luminescence, 90 h | inhibition, % at 2.09 µM | actives 21% (n = 5,600) | AID 651740, 2012;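 active = mean inhibition above about 95%, with at least 55% of replicates also reaching it, limit read from the data; inconclusive = meets just one of the two conditions; inactive = meets neither condition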
NIH3T3 tox: cytotoxicity in mouse NIH/3T3 fibroblasts, confirmation, cytotoxicity control for T. cruzi proliferation inhibitor project, cell-based, cherry-pick, single point | shares compounds with T cruzi growth-1 | NIH/3T3 viability, CellTiter-Glo ATP luminescence, 90 h | cytotoxicity (signal decrease), % at 8.35 µM | actives 14% (n = 5,600) | AID 651742, 2012;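 active = mean signal decrease across replicates above about 35% based on untreated-well scatter, with enough replicates individually passing, limit read from the data; inconclusive = no rule stated though some were filed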
3T3 cytotox 2: NIH/3T3 fibroblast cytotoxicity, confirmation, cytotoxicity control, cell-based, cherry-pick, single point, set 2 | shares compounds with T cruzi growth-1 | NIH/3T3 viability, CellTiter-Glo ATP luminescence, 90 h | inhibition, % at 24.9 µM | actives 56% (n = 5,600);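 active = mean loss of cell viability signal at or above a set limit, and enough replicates individually reaching it; inconclusive = meets only the mean limit or only the replicate share; inactive = meets neither condition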
Large screens that a line does not name were inactive (follow-up assays come after a bar, where shown). Hits are enriched below; roughly 5.8% of the tested compounds scored in any of these assays.

Cc1ccc(OCC(=O)Nc2ncccc2C)cc1	none (no result: T cruzi growth-1, GASC1 inh, Pf Dd2 inh)
C[C@@H]1CCCCO[C@@H](CN(C)C(=O)C2CCCCC2)[C@@H](C)CN([C@@H](C)CO)C(=O)c2cc(NC(=O)Nc3cccc4ccccc34)ccc2O1	T cruzi growth-1 110, Pf Dd2 inh -89 (no result: IDH1 R132H inh) | T cruzi growth-2 106 | T cruzi growth-3 inactive | NIH3T3 tox inactive | 3T3 cytotox 2 inactive
C[C@H](CO)N1C[C@H](C)[C@H](CN(C)Cc2ccc(Oc3ccccc3)cc2)Oc2ccc(NS(=O)(=O)c3ccc(Cl)cc3)cc2C1=O	T cruzi growth-1 inconclusive (no result: IDH1 R132H inh) | T cruzi growth-2 107 | T cruzi growth-3 inactive | NIH3T3 tox inactive | 3T3 cytotox 2 104
COc1ccc(-c2ccc3c(c2)O[C@@H](CN(C)C(=O)c2ccccc2F)[C@H](C)CN([C@@H](C)CO)S3(=O)=O)cc1	T cruzi growth-1 110 | T cruzi growth-2 inactive | T cruzi growth-3 inactive | NIH3T3 tox 47 | 3T3 cytotox 2 79
COc1cccc(-c2ccc3c(c2)O[C@@H](CN(C)C(=O)C2CCCCC2)[C@@H](C)CN([C@H](C)CO)S3(=O)=O)c1	T cruzi growth-1 92 (no result: IDH1 R132H inh) | T cruzi growth-2 98 | T cruzi growth-3 inactive | NIH3T3 tox inactive | 3T3 cytotox 2 90
C[C@@H]1CCCCO[C@H](CN(C)Cc2ccc(C(F)(F)F)cc2)[C@H](C)CN([C@@H](C)CO)C(=O)c2cc(NC(=O)Nc3ccc(F)cc3)ccc2O1	T cruzi growth-1 100 (no result: IDH1 R132H inh) | T cruzi growth-2 inconclusive | T cruzi growth-3 117 | NIH3T3 tox inactive | 3T3 cytotox 2 30
O=C(C[C@@H]1CC[C@@H]2[C@H](COC[C@H](O)CN2Cc2cc(F)ccc2F)O1)N1CCc2ccccc2C1	T cruzi growth-1 100 (no result: IDH1 R132H inh) | T cruzi growth-2 inactive | T cruzi growth-3 inactive | NIH3T3 tox inactive | 3T3 cytotox 2 inactive
Cc1ccccc1S(=O)(=O)N1CC[C@@H]2[C@H](CO)Nc3ccc(-c4cccc(C#N)c4)cc3[C@@H]21	none (no result: IDH1 R132H inh)
COc1ccc(S(=O)(=O)Nc2ccc3c(c2)C(=O)N([C@H](C)CO)C[C@@H](C)[C@@H](CN(C)Cc2ccc4c(c2)OCO4)OCCCC[C@H](C)O3)cc1	none (no result: IDH1 R132H inh)
CC(C)C(=O)Nc1ccc2c(c1)C(=O)N(C)[C@H]1CC[C@@H](CC(=O)N[C@H](C)c3ccccc3)O[C@H]1CO2	none (no result: IDH1 R132H inh)
Cc1ccc(-c2ccc3c(c2)O[C@@H](CN(C)Cc2cccnc2)[C@H](C)CN([C@H](C)CO)S3(=O)=O)cc1	T cruzi growth-1 118 | T cruzi growth-2 inconclusive | T cruzi growth-3 104 | NIH3T3 tox 80 | 3T3 cytotox 2 102
C[C@@H]1CCCCO[C@H](CN(C)Cc2ccc(C(F)(F)F)cc2)[C@@H](C)CN([C@H](C)CO)C(=O)c2cc(NC(=O)Nc3ccc(C(F)(F)F)cc3)ccc2O1	T cruzi growth-1 98.5 | T cruzi growth-2 105.0 | T cruzi growth-3 112.1 | NIH3T3 tox inactive | 3T3 cytotox 2 inactive
C[C@H](CO)N1C[C@H](C)[C@@H](CN(C)Cc2ccc(C(=O)Nc3ccccc3N)cc2)Oc2ccc(NC(=O)Nc3ccc(F)cc3)cc2C1=O	Pf Dd2 inh inconclusive (no result: IDH1 R132H inh)
CO[C@@H]1CN(C)C(=O)c2cc(NC(C)=O)ccc2OC[C@H](C)N(C(=O)CC2CC2)C[C@H]1C	none
C[C@H](CO)N1C[C@H](C)[C@H](CN(C)C(=O)Nc2ccc(F)cc2)OCCCC[C@H](C)Oc2ccc(NC(=O)c3ccccc3)cc2C1=O	T cruzi growth-1 inconclusive | T cruzi growth-2 107 | T cruzi growth-3 inactive | NIH3T3 tox inactive | 3T3 cytotox 2 inactive
C[C@@H]1CCCCO[C@@H](CN(C)Cc2ccc3c(c2)OCO3)[C@@H](C)CN([C@@H](C)CO)C(=O)c2cc(NS(=O)(=O)c3ccc(F)cc3)ccc2O1	T cruzi growth-1 115 (no result: IDH1 R132H inh) | T cruzi growth-2 102 | T cruzi growth-3 inactive | NIH3T3 tox inactive | 3T3 cytotox 2 94
COc1ccc(C#Cc2ccc3c(c2)O[C@H](CN(C)S(=O)(=O)c2ccccc2F)[C@H](C)CN([C@H](C)CO)S3(=O)=O)cc1	T cruzi growth-1 124 | T cruzi growth-2 109 | T cruzi growth-3 107 | NIH3T3 tox inactive | 3T3 cytotox 2 33
COc1cccc(NC(=O)N(C)C[C@H]2Oc3ncc(C#Cc4ccccc4)cc3C(=O)N([C@H](C)CO)C[C@@H]2C)c1	T cruzi growth-1 110 (no result: GASC1 inh) | T cruzi growth-2 108 | T cruzi growth-3 inactive | NIH3T3 tox inconclusive | 3T3 cytotox 2 28
C[C@@H]1CN([C@H](C)CO)C(=O)c2cccc(NC(=O)Nc3cccc4ccccc34)c2O[C@H]1CN(C)C(=O)Nc1ccc(F)cc1	T cruzi growth-1 99 | T cruzi growth-2 103 | T cruzi growth-3 inactive | NIH3T3 tox inactive | 3T3 cytotox 2 inactive
C[C@@H]1CCCCO[C@H](CN(C)S(=O)(=O)c2ccc(Cl)cc2)[C@H](C)CN([C@H](C)CO)C(=O)c2cc(NC(=O)c3ccncc3)ccc2O1	T cruzi growth-1 101 (no result: IDH1 R132H inh) | T cruzi growth-2 100 | T cruzi growth-3 inactive | NIH3T3 tox 38 | 3T3 cytotox 2 inactive
COc1ccc(C#Cc2ccc3c(c2)O[C@@H](CN(C)S(=O)(=O)c2ccccc2F)[C@H](C)CN([C@H](C)CO)S3(=O)=O)cc1	none (no result: T cruzi growth-1)
C[C@H]1CCCCO[C@@H](CN(C)Cc2ccc(C(F)(F)F)cc2)[C@@H](C)CN([C@@H](C)CO)C(=O)c2cc(NC(=O)Nc3ccc(C(F)(F)F)cc3)ccc2O1	T cruzi growth-1 inconclusive, Pf Dd2 inh -83.4 (no result: IDH1 R132H inh) | T cruzi growth-2 inconclusive | T cruzi growth-3 113.2 | NIH3T3 tox 38.2 | 3T3 cytotox 2 inactive
C[C@H](CO)N1C[C@H](C)[C@@H](CN(C)Cc2ccc(-c3ccccc3)cc2)Oc2c(NC(=O)c3ccncc3)cccc2C1=O	T cruzi growth-1 102 (no result: IDH1 R132H inh) | T cruzi growth-2 105 | T cruzi growth-3 98 | NIH3T3 tox 49 | 3T3 cytotox 2 36
Cc1ccc(S(=O)(=O)Nc2ccc3c(c2)C(=O)N([C@@H](C)CO)C[C@@H](C)[C@@H](CN(C)Cc2ccccc2)OCCCC[C@@H](C)O3)cc1	T cruzi growth-1 inconclusive (no result: IDH1 R132H inh) | T cruzi growth-2 inactive | T cruzi growth-3 inactive | NIH3T3 tox inactive | 3T3 cytotox 2 105
Cn1cnc(S(=O)(=O)N2CCCCN3[C@H](C2)[C@@H](c2ccc(-c4ccccc4)cc2)[C@@H]3CO)c1	T cruzi growth-1 106 (no result: IDH1 R132H inh) | T cruzi growth-2 99 | T cruzi growth-3 inactive | NIH3T3 tox inactive | 3T3 cytotox 2 inactive
Cc1cccc(-c2ccc([C@@H]3[C@H]4CN(C(=O)NC(C)C)CCCCN4[C@H]3CO)cc2)c1	none (no result: IDH1 R132H inh)
